# According to ChEMBL document CHEMBL1156663, “11-Hydroxymonocerin from the plant endophytic fungus Exserohilum rostratum” (J Nat Prod, 2008):
# How the values were obtained:
# [1] = system: Plasmodium falciparum; test: Antimalarial activity against multidrug-resistant Plasmodium falciparum K1; type: functional, organism-based
# In short: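 In vitro microculture radioisotope assay against P. falciparum K1 (multidrug-resistant), parasites maintained in continuous culture; IC50 determined, dihydroartemisinin run as positive control.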
# [2] = system: BT-474; test: Cytotoxicity against human BT474 cells at 20 ug/mL by MTT assay; type: functional, cell-based
# [3] = system: CHAGO; test: Cytotoxicity against human CHAGO cells at 20 ug/mL by MTT assay; type: functional, cell-based
# [4] = system: HepG2; test: Cytotoxicity against human HepG2 cells at 20 ug/mL by MTT assay; type: functional, cell-based
# [5] = system: KATO3; test: Cytotoxicity against human KATO3 cells at 20 ug/mL by MTT assay; type: functional, cell-based
# [6] = system: SW-620; test: Cytotoxicity against human SW620 cells at 20 ug/mL by MTT assay; type: functional, cell-based
Compound,IC50 [1],Activity [2],Activity [3],Activity [4],Activity [5],Activity [6]
CC[C@@H](OC(C)=O)[C@@H]1C[C@@H]2OC(=O)c3c(cc(OC)c(OC)c3OC(C)=O)[C@@H]2O1,9.1 µM,Not toxic,Not toxic,Not toxic,Not toxic,Not toxic
CCC[C@H]1C[C@H]2OC(=O)c3c(cc(OC)c(OC)c3O)[C@H]2O1 [MONOCERIN],0.68 µM,Not toxic,Not toxic,Not toxic,Not toxic,Not toxic
CC[C@@H](O)[C@@H]1C[C@@H]2OC(=O)c3c(cc(OC)c(OC)c3O)[C@@H]2O1,7.7 µM,Not toxic,Not toxic,Not toxic,Not toxic,Not toxic
CCC[C@@H]1C[C@@H]2OC(=O)c3c(cc(OC)c(OC)c3OC(C)=O)[C@@H]2O1,0.82 µM,Not toxic,Not toxic,Not toxic,Not toxic,Not toxic
